TAAR1 antagonist – human TAAR1 antagonism; Q96RJ0; CHO RD-HGA16 TAAR1, Fluo-8 calcium fluorescence, antagonist; inhibition, % at 3 µM; hit rate 1.5% among 360,000;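 active = inhibition above a per-plate cutoff, the mean inhibition of test compounds on that plate plus 3 SD, cut at about 49% in these data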;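 also: 0% = DMSO plus EC80 beta-PEA response and 100% = DMSO alone without agonist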
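Test system – hTAAR1-expressing CHO RD-HGA16 cells, Gα16-coupled · Reagent – β-PEA at EC80 concentration, post-compound challenge · Compound dosing – 3 µM, single point · Timing – 140 s kinetic read after compound, 140 s after agonist · Detection – Fluo-8 intracellular calcium dye fluorescence, real-time kinetic reads · Control set – DMSO and EC80 PEA controls · Repeats – n of 1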
OXTR ag – agonists of human oxytocin receptor; CHO-OTR cells, Fluo-8 calcium fluorescence; normalized: DMSO 0%, oxytocin 100%; activation, % at 3 µM; hit rate 0.32% among 320,000;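 active = activation above the mean of all tested compounds plus 3 SD, cutoff set per screening run, cut at about 20% in these data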;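 also: peak over basal fluorescence ratio from a 100 s FLIPR kinetic read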
Target sequence (P30559 whole entry, looked up): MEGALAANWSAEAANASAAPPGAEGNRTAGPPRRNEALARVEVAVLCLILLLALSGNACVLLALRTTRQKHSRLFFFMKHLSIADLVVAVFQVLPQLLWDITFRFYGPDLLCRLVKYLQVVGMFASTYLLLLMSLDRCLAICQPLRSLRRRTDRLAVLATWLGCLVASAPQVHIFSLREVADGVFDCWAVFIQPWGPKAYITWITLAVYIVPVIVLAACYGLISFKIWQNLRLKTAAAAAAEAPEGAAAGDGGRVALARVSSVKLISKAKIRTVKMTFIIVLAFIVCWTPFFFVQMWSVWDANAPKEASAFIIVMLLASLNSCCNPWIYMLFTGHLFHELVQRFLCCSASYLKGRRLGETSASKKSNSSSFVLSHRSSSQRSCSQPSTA
OXTR potentiate – potentiators of human oxytocin receptor | activation, % at 3 µM | hit rate 0.061% among 320,000 | CHO-OTR cells, Fluo-8 calcium fluorescence, potentiator mode; 0% = oxytocin EC15, 100% = EC100 | P30559;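 active = activation above that plate's cutoff, the mean activation of tested compounds plus 3 SD, cut at about 6.6% in these data, passing the limit was not always enough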;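 also: 100% uses oxytocin at 75 nM as the full agonist control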
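test system = CHO-OTR cells, human receptor | compound = single-point 3.0 µM | schedule = 6 min compound pre-incubation at room temperature, 100 s kinetic read | signal = Fluo-8 no-wash calcium dye fluorescence, excitation 470-495 nm, emission 515-575 nm | repeats = single well per compound, singlicate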
V1aR counter – activates human V1a receptor in oxytocin agonist counter-screen. hit rate 0.25% among 320,000. activation, % at 3 µM. CHO-V1R cells, Fluo-8 calcium fluorescence, agonist mode; 0% DMSO, 100% 3 nM vasopressin;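 active = activation above the mean activation of all tested compounds plus 3 SD, per screening run, cut at about 20% in these data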;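 also: signal is peak over basal fluorescence ratio across a 100 second FLIPR read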
TAAR1 agonist – agonists of human TAAR1. activation, % at 3 µM. CHO RD-HGA16 TAAR1, Fluo-8 calcium fluorescence; vehicle wells 0%, saturating PEA agonist 100%. hit rate 0.99% among 360,000. Q96RJ0;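 active = activation above the mean activation of all test compounds in the run plus 3 SD, cut at about 38% in these data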
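System: CHO-derived RD-HGA16 cells with stable Gα16 and human TAAR1 / Times: 17-24 h plating, Fluo-8 75 min 37 °C, 30 min RT / Technique: calcium-sensitive Fluo-8 signal, excitation 470-495, emission 515-575 nm / Measure: % activation relative to PEA EC100 response / Benchmarks: DMSO and PEA EC100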
Starred values were filed as active, the others as inactive; / = no result given. The list is not random: actives were taken first. Their share in the collection is about 2.3%.

SMILES | TAAR1 antagonist | OXTR ag | OXTR potentiate | V1aR counter | TAAR1 agonist
Cc1cc(C)nc(NN2C(=O)/C(=C/c3ccccc3)SC2=S)n1 | -2.5 | -0.7 | 1.9 | -0.2 | 0.7
O=S(=O)(c1ccc(NC(=S)NCc2ccc(F)cc2)cc1)N1CCOCC1 | 27.4 | 9.4 | -9.2 | 19.9 | 43.6*
Cc1noc(C)c1COc1ccccc1C(=O)Nc1cccc(S(=O)(=O)N(C)C)c1 | -3.0 | -0.3 | -0.4 | 0.2 | 2.7
O=C(Nc1ccc(F)c(Cl)c1)Nc1ccc(Cl)cn1 | 28.3 | -0.2 | -13.9 | 0.4 | 7.0
Cc1ccccc1NC(=O)c1ccc(C)c(S(=O)(=O)Nc2ccccn2)c1 | -9.3 | -0.9 | -5.7 | 0.4 | 5.9
COc1ccc(-n2ncc3c(N4CCN(c5cc(C)ccc5C)CC4)ncnc32)cc1 | 103.0* | 0.2 | -0.7 | 1.1 | -2.6
O=C(CSc1n[nH]c(-c2ccccn2)n1)Nc1ccccc1F | -9.8 | -0.7 | -7.9 | 0.5 | -3.4
O=C(NCc1ccc(OC(F)(F)F)cc1)c1cccc2c1C(=O)c1ccc(N3CCCCC3)cc1S2(=O)=O | 13.0 | 4.4 | -2.4 | 3.4 | 6.1
CC[n+]1c(/C=C/C=C/N(C(C)=O)c2ccccc2)sc2ccccc21 | 102.4* | 0.3 | 2.6 | -0.6 | -4.6
O=C(CSc1nccc(=O)[nH]1)N1CCOCC1 | -8.2 | 0.9 | -1.5 | 0.4 | 1.4
O=C(/C=C/c1ccc(OC(F)F)cc1)Nc1cccc(S(=O)(=O)NC2=NCCCCC2)c1 | 61.9* | 6.5 | -9.8 | 9.8 | 12.0
CC(C)c1ccc(N(C(=O)c2snc(C(N)=O)c2N)C(C(=O)NCC2CCCO2)c2ccc(N(C)C)cc2)cc1 (stereo not drawn) | 55.3* | / | / | / | 24.1
COc1ccc(S(=O)(=O)N2CCN(C(=O)c3cc(-c4ccc(Br)cc4)n[nH]3)CC2)cc1OC | 61.8* | 4.7 | -13.3 | 9.8 | 10.3
O=C(/C=C/c1ccccc1)NC(=S)NNC(=O)c1ccco1 | 23.6 | 3.1 | -8.6 | 6.9 | 43.0*
CCn1c(/C=C/N(C(C)=O)c2ccccc2)[n+](CC)c2ccc(Cl)cc21 | 6.7 | 1.3 | -5.1 | 0.8 | 2.7
CCOC(=O)COc1ccccc1/C=N\NC(=O)c1cc2c(ccc3ccccc32)o1 | 48.9* | / | / | / | 4.2
O=C(CCc1c[nH]c2ccccc12)Nc1ccc(Nc2cccnc2)cc1 | 28.5 | / | / | / | 3.7
C[C@@H](NC(=O)Cn1ccc(NC(=O)OCc2ccccc2)nc1=O)c1cccc2ccccc12 | 27.1 | -0.8 | -8.1 | -0.6 | 15.5
O=C(NNC(=O)c1c(O)c2ccccc2[nH]c1=O)c1ccccc1Br | 18.7 | -0.6 | 1.4 | -0.7 | -2.7
CCCNC(=O)c1ccc(CN2CCc3ccccc3C2)cc1 | 5.6 | 2.4 | -10.0 | 1.4 | 6.0
Cc1ccccc1Cn1c(O)c(N=NC(=S)Nc2ccccc2F)c2ccccc21 | 10.7 | -0.8 | -3.5 | -0.5 | -0.7
C[C@H](O)C#Cc1ccc2c(c1)O[C@@H](CN(C)Cc1ccc(-c3ccccc3)cc1)[C@H](C)CN([C@@H](C)CO)S2(=O)=O | 51.1* | / | / | / | 5.8
CCc1cc2c(N3CCN(c4ccccc4)CC3)ncnc2s1 | 66.0* | -0.4 | -10.5 | 5.6 | 8.1
CCN(CC)S(=O)(=O)c1ccc2oc(SCc3ccc(F)cc3)nc2c1 | 54.9* | 2.2 | -23.7 | 7.6 | 11.4
COc1ccccc1C(=O)NC(=O)COC(=O)c1cnccn1 | -16.9 | / | / | / | 3.0
SMILES | TAAR1 antagonist | OXTR ag | OXTR potentiate | V1aR counter | TAAR1 agonist
CCCc1c(-c2ccccc2Br)ncn1Cc1ccccc1OC | 10.0 | / | / | / | 2.2
COc1cccc(CNC(=O)[C@H]2CCCN2C(=O)[C@H]2CCCN2C(=O)c2ccc(Cl)cc2)c1 | -7.4 | / | / | / | 0.7
O=C(NNC(=S)NC(=O)c1ccccc1[N+](=O)[O-])c1ccccc1O | -11.4 | -0.3 | -0.6 | 1.4 | 5.2
CN(C)c1ccc(C=C2SC(=S)N(Cc3ccco3)C2=O)cc1 | 53.4* | / | / | / | 43.8*
Cc1ccc(SCC(=O)OCC(=O)N(C)CC(=O)Nc2ccc(F)cc2)cc1C | 42.4 | 23.7* | -15.7 | 23.0* | 112.7*
O=C(Nc1ccc(Br)cc1)c1cccc(N2C(=O)C3C4CCC(C4)C3C2=O)c1 (stereo not drawn) | 48.8* | 7.7 | -18.0 | 8.3 | 22.0
CCCCCCCCCCCCCCCC[N+](C)(C)CCl | 63.3* | / | / | / | 0.8
CC(C)(C)c1ccc(COC(=O)Nc2ccc(F)cc2)cc1 | 19.6 | -1.5 | -3.2 | 0.0 | -0.9
